Results from different studies.
Compare with care: the assays were run in different laboratories.
PPO3: PPO3 (Agaricus bisporus, UniProt C7FF04)
HDAC2: Histone deacetylase 2 (HDAC2, Homo sapiens, UniProt Q92769)
HTR2A: 5-hydroxytryptamine receptor 2A (HTR2A, Homo sapiens, UniProt P28223)

Compound | target | observed | action | method | IC50 [µM]
Nc1nc(-c2ccc(I)cc2)cc(-c2ccc(-c3cc(-c4ccc(I)cc4)nc(N)n3)cc2)n1 | PPO3 | enzyme activity | inhibitor | absorbance | 30.6
O=C(NO)c1cncc(OS(=O)(=O)Oc2ccc3ccccc3c2)c1 | HDAC2 | enzyme activity | inhibitor | fluorescence | 1.46
Nc1ccccc1NC(=O)c1ccc(CNc2ccc(NC3=C(Cl)C(=O)c4cccnc4C3=O)cc2)cc1 | HDAC2 | enzyme activity | inhibitor |  | 0.415
O=C1CC[C@H](N2Cc3cc(N4CCN(CC5CCN(c6ccc([C@@H]7c8ccc(O)cc8CC[C@@H]7c7ccccc7)cc6)CC5)CC4)ccc3C2=O)C(=O)N1 | Kappa-type opioid receptor (OPRK1, Homo sapiens, UniProt P41145) | ligand displacement |  | radioligand | 0.25
CCN(Cc1cc(Br)ccc1O)C(=O)C(N)Cc1ccco1 (stereo not drawn) | HTR2A | calcium signal | antagonist |  | 27
C=CC(=O)N1CCCN(C(=O)c2cc(Sc3cnc(NC(=O)C4CC4)s3)c(C)cc2OC)C[C@H]1C | Tyrosine-protein kinase TXK (TXK, Homo sapiens, UniProt P42681) | enzyme activity | inhibitor |  | 0.261
Nc1nc(-c2ccccc2)cc(-c2ccc(-c3cc(-c4ccccc4)nc(N)n3)cc2)n1 | PPO3 | enzyme activity | inhibitor | absorbance | 86.7
O=C(NO)c1cncc(OS(=O)(=O)Oc2ccc(C(F)(F)F)cc2)c1 | HDAC2 | enzyme activity | inhibitor | fluorescence | 5.61
c1ccc(O[C@H]2CCN(Cc3ccc(-c4ccn[nH]4)o3)C2)cc1 | HTR2A | calcium signal | antagonist |  | 5.2
Nc1nc(-c2ccc(Br)cc2)cc(-c2ccc(-c3cc(-c4ccc(Br)cc4)nc(N)n3)cc2)n1 | PPO3 | enzyme activity | inhibitor | absorbance | 40.9
C=CCNC(=O)C(C)N1CCCC(c2ccc(O)cc2)C1 (stereo not drawn) | HTR2A | calcium signal | antagonist |  | 15.8
CCc1c(C)nc(-c2ccc(Cl)s2)nc1Nc1ccc(CC(=O)O)cc1 | 3',5'-cyclic-AMP phosphodiesterase 4A (PDE4A, Homo sapiens, UniProt P27815) | enzyme activity | inhibitor | FP | ~3.7
